# Test results: paper PMC12394898 (Chemical Science, 2025)
# Read-outs that look alike come from different tables or passages of the source.
# How the values were obtained:
# [1] = biological target: T1, recombinant human TrxR (TrxR1) (Homo sapiens, UniProt Q16881); test: Thioredoxin reductase inhibition assay; assay type: biochemical
# T1 sequence (Q16881 1-499 isoform Q16881-5): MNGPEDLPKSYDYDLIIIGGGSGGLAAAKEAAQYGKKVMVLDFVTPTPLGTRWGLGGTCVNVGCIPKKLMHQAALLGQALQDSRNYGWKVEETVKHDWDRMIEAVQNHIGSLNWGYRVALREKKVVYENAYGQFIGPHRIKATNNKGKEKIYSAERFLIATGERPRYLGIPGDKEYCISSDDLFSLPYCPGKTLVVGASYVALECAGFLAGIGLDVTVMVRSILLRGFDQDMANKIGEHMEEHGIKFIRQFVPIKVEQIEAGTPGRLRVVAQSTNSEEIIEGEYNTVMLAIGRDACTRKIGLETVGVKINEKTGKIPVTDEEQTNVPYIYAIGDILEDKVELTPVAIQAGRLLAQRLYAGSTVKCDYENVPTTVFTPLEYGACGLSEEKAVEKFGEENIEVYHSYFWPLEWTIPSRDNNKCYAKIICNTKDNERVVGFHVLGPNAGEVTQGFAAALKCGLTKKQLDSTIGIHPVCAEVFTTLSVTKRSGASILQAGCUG
# [2] = tested on: MCF-7; test: Cytotoxic activity, crystal violet staining; assay type: cell-based, human; conditions: read-out: IC50 MCF-7, MCF-7 cells, 96 hours incubation
# [3] = tested on: HT-29; test: Cytotoxic activity, crystal violet staining; assay type: cell-based, human; conditions: read-out: IC50 HT-29, HT-29 cells, 72 hours incubation
# [4] = tested on: A-549; test: Cytotoxic activity, crystal violet staining; assay type: cell-based, human; conditions: read-out: IC50 A-549, A-549 cells, 72 hours incubation
# [5] = Stability in water; assay type: physicochemical; conditions: 4 mg in DMSO-d6 (0.4 mL) diluted with D2O to 0.5 mL, 48 hours
# [6] = tested on: A2780; conditions: read-out: average IC50 in A2780 ovarian cancer cells; literature value; cited from earlier work
# [7] = tested on: organoids from HGSOC tissues (HGSOC-PDTO1-4); test: Patient-Derived Organoid cytotoxicity assay; assay type: cell-based, human
# Procedure, shortened: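 Patient-derived high-grade serous ovarian cancer tumor organoids (3D model) came from the C.R.O. biobank. Carboplatin, the standard treatment, served as positive control. Dose-response IC50 values were obtained per organoid line.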
# [8] = tested on: A2780; test: Cytotoxicity on ovarian cancer cell line; assay type: cell-based, human; conditions: read-out: IC50 A2780
# [9] = tested on: HT-29; conditions: read-out: average IC50 in HT-29 colon cancer cells; literature value; cited from earlier work
# [10] = tested on: organoids from colon cancer tissues (CRC-PDTO1-4); test: Patient-Derived Organoid cytotoxicity assay; assay type: cell-based, human
# Procedure, shortened: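 Patient-derived colorectal cancer tumor organoids (3D model) came from the C.R.O. biobank. Oxaliplatin, the standard treatment, served as positive control. Dose-response IC50 values were obtained per organoid line.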
# [11] = read-out: IC50 HGSOC-PDTO1, organoid HGSOC-PDTO1, 96 hours of treatment
# [12] = read-out: IC50 HGSOC-PDTO2, organoid HGSOC-PDTO2, 96 hours of treatment
# [13] = read-out: IC50 HGSOC-PDTO3, organoid HGSOC-PDTO3, 96 hours of treatment
# [14] = read-out: IC50 HGSOC-PDTO4, organoid HGSOC-PDTO4, 96 hours of treatment
# [15] = read-out: IC50 CRC-PDTO1, organoid CRC-PDTO1, 96 hours of treatment
# [16] = read-out: IC50 CRC-PDTO2, organoid CRC-PDTO2, 96 hours of treatment
# [17] = read-out: IC50 CRC-PDTO3, organoid CRC-PDTO3, 96 hours of treatment
# [18] = read-out: IC50 CRC-PDTO4, organoid CRC-PDTO4, 96 hours of treatment
# [19] = 50 μM for 96 hours, compared to non-treated controls
Compound,IC50 [2] [µM],IC50 [3] [µM],IC50 [4] [µM],also measured
"CC(C)c1cccc(C(C)C)c1-n1ccn(-c2c(C(C)C)cccc2C(C)C)[c]1=[Au][Se]c1ccccc1 [1a, [Au(IPr)Se(C6H5)]]",3.6 ± 0.5,3.1 ± 0.5,4.5 ± 0.9,inhibition of the enzyme (TrxR1) ([1]; highest applied dosage of 100 μM): did not show any inhibition; stability in water [5]: No change
"CC(C)c1cccc(C(C)C)c1N1CCN(c2c(C(C)C)cccc2C(C)C)[C]1=[Au][Se]c1ccccc1 [1b, [Au(SIPr)Se(C6H5)]]",> 100,> 100,> 100,–
"Cc1cc(C(c2ccccc2)c2ccccc2)c(-n2ccn(-c3c(C(c4ccccc4)c4ccccc4)cc(C)cc3C(c3ccccc3)c3ccccc3)[c]2=[Au][Se]c2ccccc2)c(C(c2ccccc2)c2ccccc2)c1 [1c, [Au(IPr*)Se(C6H5)]]",> 100,> 100,> 100,–
"Cc1c(C)n(-c2c(C(C)C)cccc2C(C)C)[c](=[Au][Se]c2ccccc2)n1-c1c(C(C)C)cccc1C(C)C [1d, [Au(IPr^Me)Se(C6H5)]]",6.1 ± 0.3,> 100,> 100,–
"Cc1cc(C)c(N2CCN(c3c(C)cc(C)cc3C)[C]2=[Au][Se]c2ccccc2)c(C)c1 [1k, [Au(SIMes)Se(C6H5)]]",4.4 ± 0.1,9.9 ± 0.3,6.3 ± 0.6,–
"CCC(CC)c1cccc(C(CC)CC)c1-n1ccn(-c2c(C(CC)CC)cccc2C(CC)CC)[c]1=[Au][Se]c1ccccc1 [1l, [Au(IPent)Se(C6H5)]]",> 100,> 100,> 100,–
"CC(C)c1cccc(C(C)C)c1-n1ccn(-c2c(C(C)C)cccc2C(C)C)[c]1=[Cu][Se]c1ccccc1 [1p, [Cu(IPr)Se(C6H5)]]",0.4 ± 0.3,1 ± 0.3,0.7 ± 0.1,–
"CC(C)c1cccc(C(C)C)c1-n1ccn(-c2c(C(C)C)cccc2C(C)C)[c]1=[Ag][Se]c1ccccc1 [1q, [Ag(IPr)Se(C6H5)]]",0.9 ± 0.2,1.2 ± 0.3,0.8 ± 0.1,–
"CC(=O)OC[C@H]1O[C@@H]([S-])[C@H](OC(C)=O)[C@@H](OC(C)=O)[C@@H]1OC(C)=O.CCP(CC)CC.[Au+] [Auranofin, reference compound]",1.5 ± 0.2,4.9 ± 0.5,3.7 ± 0.4,–
"N.N.O=C([O-])C1(C(=O)[O-])CCC1.[Pt+2] [Carboplatin, reference compound]",–,–,–,"IC50 [6]: 8 µM; IC50 [7, 11]: 3.5 ± 0.7 µM; IC50 [7, 12]: 3 ± 1 µM; IC50 [7, 13]: > 100 µM; IC50 [7, 14]: > 100 µM"
"N.N.[Cl][Pt][Cl] [Cisplatin, reference compound]",5.3 ± 0.8,7 ± 0.5,3 ± 0.4,IC50 [8]: 1000 nM
"O=C1[O][Pt]2([NH][C@@H]3CCCC[C@H]3[NH]2)[O]C1=O [Oxaliplatin, reference compound]",–,–,–,"IC50 [9]: 7 µM; IC50 [10, 15]: 1.4 ± 0.9 µM; IC50 [10, 16]: 4 ± 1 µM; IC50 [10, 17]: > 100 µM; IC50 [10, 18]: > 100 µM"
[Au(BzIPr)Se(C6H5)] [1f],1.9 ± 0.4,1.08 ± 0.05,0.32 ± 0.04,–
[Au(IPr)Se(C6H4CF3)] [2a],48 ± 5,88 ± 8,55 ± 10,–
[Au(ImPyIPr)Se(C6H5)] [1i],4.3 ± 0.4,12.6 ± 0.8,5.97 ± 0.08,–
[Au(MeIMes)Se(C6H5)] [1h],3.4 ± 0.6,4 ± 1,4 ± 0.5,–
[Au(MeIPr)Se(C6H5)] [1g],2.4 ± 0.5,2.2 ± 0.5,1.5 ± 0.3,–
[Au(MonoIPent)Se(C6H5)] [1m],0.27 ± 0.04,0.35 ± 0.05,0.27 ± 0.03,"brightfield appearance of CRC PDTOs after treatment [10, 19]: visible reductions in organoid size, density, and structural integrity; IC50 [10, 15]: 13 ± 9 µM; IC50 [10, 16]: 6 ± 2 µM; IC50 [10, 17]: 3.4 ± 0.5 µM; IC50 [10, 18]: 9 ± 5 µM; brightfield appearance of HGSOC PDTOs after treatment [7, 19]: visible reductions in organoid size, density, and structural integrity; IC50 [7, 11]: 17 ± 8 µM; IC50 [7, 12]: 4 ± 2 µM; IC50 [7, 13]: 6 ± 2 µM; IC50 [7, 14]: 7 ± 5 µM; IC50 ([1]; read-out: TrxR inhibition average IC50, recombinant human TrxR, 75 min at 37 °C): 180 ± 50 nM; IC50 [8]: 400 ± 100 nM; stability in water [5]: No change"
[Au(PPh3)Se(C6H5)] [1o],1.7 ± 0.08,2.8 ± 0.2,2.9 ± 0.4,–
